ChEMBL document CHEMBL4513216, “Probing the Open Global Health Chemical Diversity Library for Multistage-Active Starting Points for Next-Generation Antimalarials” (ACS Infect Dis, 2020)

Assay: Toxicity liver stage against HepG2, at 10uM
Type: cell-based
Parameters: test concentration 10 uM, cell line HepG2-A16-CD81EGFP
Details: human, HepG2-A16-CD81EGFP cells; read-out: INHIBITION
Method in brief: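 Uninfected HepG2-A16-CD81EGFP cells, 3 × 10^3 per well, 1536-well, plated on prespotted compound at 10 μM final, parasite-free screening media added to match infected plates; puromycin 10 μM positive, DMSO 0.5% negative; run in parallel with 48 h PbLuc assay at 37 °C, 5% CO2; viability by CellTiter-Glo luminescence, normalized to controls.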

Row | SMILES | cytotoxicity at 10 µM
1 | NC(=O)C(Cc1ccccc1)NS(=O)(=O)Cc1ccccc1Cl (configuration not stated) | 7.56%
2 | CC(C)CN1CCOC[C@H](Oc2ccc(S(C)(=O)=O)cc2)C1 | -1.67%
3 | CCC1CN(CC(=O)NCCN2CCCCC2)c2ccccc2S1 (configuration not stated) | -10%
4 | COc1ccc2nnc(CCC(=O)NCc3cccn3C)n2n1 | -10.1%
5 | O=c1c(S(=O)(=O)N2CCCCC2)cccn1Cc1ccccc1Cl | 10.6%
6 | O=C(NCC(O)(c1ccco1)C1CC1)c1ccccc1F (configuration not stated) | -1.16%
7 | COc1ccccc1OCC(=O)NCC(C)(O)c1ccccc1 (configuration not stated) | -5.37%
8 | c1cnc(N2C[C@H]3CCC[C@@H](CN4CCCC4)[C@H]3C2)nc1 | -4.22%
9 | CC(=O)N1CCCC2(C1)CN(C(=O)C1CCCCC1)CCO2 (configuration not stated) | 2.08%
10 | CC(=O)N1CCC2(C1)CN(C(=O)C1CCOC1)C2 (configuration not stated) | 4.88%
11 | O=c1[nH]nc2nc(N3CCSCC3)ccn12 | -13.5%
12 | O=C(NCCN1CCC(c2cccs2)CC1)Nc1cccs1 | -20.6%
13 | CC(C)c1cc2c(s1)NC(c1ccccc1)NC2=O (configuration not stated) | 8.82%
14 | CCS(=O)(=O)N1CCC(c2nn(CCN(C)C)c3ncccc23)C1 (configuration not stated) | -4.88%
15 | CCC1CNCc2cc3c(OC)ccc(OC)c3nc2O1 (configuration not stated) | -4.22%
16 | O=C1CN([C@@H]2CC[C@@H](NS(=O)(=O)c3ccc(F)cc3)[C@H]2O)CCN1 | -2.11%
17 | Cc1cc(N2CCC(O)CC2)nc(C2CCCN2C)n1 (configuration not stated) | -1.89%
18 | Cc1noc(C)c1C(=O)N1CCC2(CCc3ccccc3C(=O)N2)C1 (configuration not stated) | 1.75%
19 | Cc1cnc(-c2nc(O)c3c(n2)CN(C(=O)C2CC2)CC3)cn1 | -6.74%
20 | Cc1cc(N2CCCC2c2nc(C)cc(CCC(=O)O)n2)ncn1 (configuration not stated) | -17.1%
21 | COCC(=O)N1CCC(c2cc(C(F)(F)F)c3c(C)noc3n2)CC1 | -28%
22 | O=C(N[C@@H]1CC[C@@H](n2ccnc2)[C@@H]1O)c1cc2c(s1)CCC2 | -12.7%
23 | Cc1ccc(O)c(CNc2cccc(OCCF)c2)n1 | -3.09%

Row | SMILES | cytotoxicity at 10 µM
24 | Cc1ccc(CN(CCN(C)C)C(=O)Cc2cn3ccccc3n2)o1 | -5.1%
25 | COc1ccccc1CC(C)CC(=O)NS(=O)(=O)C(C)C (configuration not stated) | 4.56%
26 | N#Cc1cc(F)ccc1CN1CCCCC1Cn1cncn1 (configuration not stated) | 5.41%
27 | CNC(=O)c1coc(-c2csc(C)n2)c1 | 6.96%
28 | CCS(=O)(=O)NCCN1CCc2ccc(F)cc2C1C (configuration not stated) | 6.88%
29 | CC(Nc1ccn(CCS(C)(=O)=O)n1)c1ccc(C#N)cc1 (configuration not stated) | 8.64%
30 | CCC(C)(C)NC(=O)c1ccc(NC(=O)NCc2cc(C)no2)cc1 | 0.696%
31 | COc1ccnc(N2CCN(Cc3ncc(C(C)(C)C)o3)CC2)n1 | -7.2%
32 | CN(CC(=O)NS(=O)(=O)c1ccsc1)Cc1ccccc1 | -5.1%
33 | COc1cc(C(=O)NC(C)c2cccs2)cc2c1OCCO2 (configuration not stated) | -18.2%
34 | COC(CNC(=O)c1ccc(NC(C)=O)cc1)c1cccc(Cl)c1 (configuration not stated) | 7.72%
35 | CN(Cc1cnn(C)c1)C(=O)CCc1ccc2c(c1)OCO2 | -2.59%
36 | N#Cc1ccc(N2CCCN(CCCn3cncn3)CC2)cc1 | -8.9%
37 | O=C(Nc1nc(-c2ccccc2)ns1)N1CC[C@H](O)C1 | 10.5%
38 | N#Cc1cc(NC(=O)c2cc[nH]n2)ccc1N1CCC(O)CC1 | -0.758%
39 | O=C1NCCCCC1Sc1n[nH]c(=O)n1C1CC1 (configuration not stated) | 5.24%
40 | Cc1cc(C)n(C2CN(Cc3noc(C4CC4)n3)C2)n1 | 0.738%
41 | NC(=O)C1CCN(Cn2nc(-c3ccc(F)cc3)oc2=O)C1 (configuration not stated) | 14.6%
42 | CC(=O)N(C)C1CCN(C(=O)c2cccc3c2ccn3C)CC1 | 1.56%
43 | FC(F)c1nnc2ccc(N3CCC4(CCOC4)C3)nn12 (configuration not stated) | 9.2%
44 | O=C(Nc1cn[nH]c1)N(CCCO)C1CCc2ccccc21 (configuration not stated) | -1.74%
45 | COC(=O)NCCCC(=O)NC1(c2cccc(Cl)c2)CC1 | -2.56%
46 | CCN1CCOC(CNc2nccc(C(F)(F)F)n2)C1 (configuration not stated) | 5.31%

Row | SMILES | cytotoxicity at 10 µM
47 | Cn1cc(CCCNC(=O)NCC(O)c2ccsc2)cn1 (configuration not stated) | -5.4%
48 | CCCn1nc2c(cc1=O)CN(CC(=O)N(C)c1nccs1)CC2 | 1.25%
49 | CN(CCN1CCOC1=O)CC(=O)Nc1cc(F)cc(F)c1 | -49.5%
50 | Cc1nn(C)c(Cl)c1CN1CCN(c2nccs2)C(C)C1 (configuration not stated) | -27.1%
51 | O=C(c1cc(Cl)c[nH]1)N1CCN(CCc2ccccn2)CC1 | 19.2%
52 | CC(NC(=O)N1CCN(c2cccs2)CC1)c1ccncc1 (configuration not stated) | 15.8%
53 | CN1CCN(Cc2cccc(NCc3cc[nH]n3)c2)CC1 | 11.2%
54 | Cc1cc(C)n(CC2CCCN2C(=O)c2ccc3c(c2)nnn3C)n1 (configuration not stated) | -17.3%
55 | O=C(NCC1Cn2nnc(-c3cccc(F)c3)c2CO1)c1ccc[nH]1 (configuration not stated) | 1.46%
56 | O=C(NC1CCCC1)N1CCC2(CC1)CC(Oc1cccnc1)CO2 (configuration not stated) | -5.6%
57 | CC1(C)CNC(=O)c2nc(-c3nnn[nH]3)[nH]c2C1 | -5.69%
58 | Cc1ccccc1C(CC(=O)NCc1nnc(N)s1)c1ccccc1 (configuration not stated) | 13.6%
59 | O=C1OCCN1Cc1cccc(C(F)(F)F)c1F | -0.524%
60 | Nc1nc(CCCNC(=O)C2CCCN(Cc3ccco3)C2)cs1 (configuration not stated) | -0.745%
61 | COc1cc(C)cc(OC)c1C(C(=O)O)N(C)Cc1c(C)nn(C)c1C (configuration not stated) | 7.34%
62 | Cc1cc(C)n(C2CN(C(=O)c3cn4ccsc4n3)C2)n1 | 4.99%
63 | CC(C)[C@@H]1CN(Cc2ccccn2)C[C@H]1NS(=O)(=O)N(C)C | -0.869%
64 | CCOCCn1nc(C)cc1C(=O)N1CCC2(CC1)[C@H](O)C[C@@H]2OCC | 4.35%
65 | CCc1ncc2c(n1)CN(c1nc(C)ccc1C(=O)O)C2 | 8.25%
66 | Cc1nc2c(c(N3CCC4(CCCNC4=O)C3)n1)CCC2 (configuration not stated) | -12.8%
67 | O=C(Cn1cccn1)NCC1CCN(Cc2cc3ccccc3[nH]2)C1 (configuration not stated) | 7.11%
68 | CCc1nccn1CCC(=O)N1CCOC(c2ccc(F)cc2)C1 (configuration not stated) | -12.5%
69 | CCc1noc(C)c1C(=O)N1CCC2(CCCN(CC(C)(C)C)C2=O)C1 (configuration not stated) | 3.75%

Row | SMILES | cytotoxicity at 10 µM
70 | Cc1cccnc1CNCC1(O)CCCN(CC2CCC2)C1=O (configuration not stated) | -5.51%
71 | CC(=O)c1ccc(C(=O)N(C)Cc2nc(-c3ccccn3)no2)s1 | 2.45%
72 | CN(Cc1cc2n(n1)CCCNC2)Cc1n[nH]c2c1CCC2 | 3.04%
73 | c1ccc(-c2ncc(CN3CCC4(CCNCC4)C3)cn2)cc1 | -5.71%
74 | CN(C)C(C(=O)NCC1(Cn2cccn2)CC1)c1ccc(F)cc1 (configuration not stated) | 3.65%
75 | CN1CCN(C)C2(CCN(Cc3ccc(C4CCCCO4)o3)CC2)C1 (configuration not stated) | 0.0773%
76 | CC(NC(=O)CCCc1ccc(Cl)cc1)c1nnn[nH]1 (configuration not stated) | 0.292%
77 | CNC(=O)[C@@H]1C[C@@H](N)CN1C(=O)CCSCc1ccc(F)cc1 | -17.6%
78 | CS(=O)(=O)c1ccc(-c2cc(O)cc(CCC3CCCCN3)c2)cc1 (configuration not stated) | 0.292%
79 | CCc1cc(CN(C)C(=O)CN2CC(c3ccccc3)CC2=O)on1 (configuration not stated) | -4.81%
80 | Cc1nsc(NC(=O)N2CCCC2C)n1 (configuration not stated) | -38.7%
81 | CCc1nc2c(N3CCC4(CC3)CNC(=O)C4)ncnc2o1 | -2%
82 | O=C(C1CCCCO1)N1CCc2ncnc(NCc3ccon3)c2CC1 (configuration not stated) | 13.1%
83 | CCNC(=O)[C@@H]1C[C@@H](N)CN1C(=O)C1(c2ccc(OC)cc2)CCCC1 | 3.95%
84 | CC(CCn1cccn1)NCc1n[nH]c2c1CCCCC2 (configuration not stated) | -3.98%
85 | O=C1CCCN1CCCC(=O)N1CCC2(CC1)[C@H](O)C[C@@H]2O | -2.38%
86 | O=C(CCCc1cn[nH]c1)N1CCOCC(O)C1 (configuration not stated) | -23%
87 | Cc1nn(C)c(C)c1C1CCCN1C(=O)c1ccc(C(N)=O)cn1 (configuration not stated) | -4.34%
88 | CCC(C)C(=O)NS(=O)(=O)c1ccc(C#N)cc1C(F)(F)F (configuration not stated) | -5.25%
89 | CC1COCCN1Cc1nc(-c2cccc(C(F)(F)F)c2)no1 (configuration not stated) | -13.9%
90 | CC(C)Cc1nc(CN2CCCC2Cn2cncn2)no1 (configuration not stated) | -8.66%
91 | CCc1nc(C2CCCN2CCCSC)no1 (configuration not stated) | -6.57%
92 | COCCc1noc(CN(C)C2CCCN(c3cccnn3)C2)n1 (configuration not stated) | -8.64%

Row | SMILES | cytotoxicity at 10 µM
93 | COc1ncccc1NC(=O)C1CC1 | -19.2%
94 | CC(C)c1cc(NC(=O)CN2CCC(C(N)=O)CC2)on1 | -6.37%
95 | Cc1cnn(CC2CN(Cc3csc(C(C)C)n3)CCO2)c1 (configuration not stated) | 5.58%
96 | CN(C)c1cc(CNC(=O)c2ccc(O)nc2)ccn1 | -16%
97 | CCc1nc(CN2CCN(C(=O)c3cnccn3)CC2)cs1 | -8.92%
98 | COc1cccc(Nc2nc(C3CCNCC3)c3ccccn23)c1 | -2.67%
99 | OC1CCN(c2cncc(CCC3CCCN3)n2)CC1 (configuration not stated) | -0.24%
100 | CC(C)N1CCCC1c1cc(CO)[nH]n1 (configuration not stated) | 6%
101 | Cc1ccc(CN(CCCn2ccnc2)Cc2[nH]cnc2C)s1 | -22.8%
102 | Cn1cc(C(=O)NCc2cn3c(n2)CN(CC2CCOCC2)CC3)cn1 | -12.9%
103 | CN(C)c1ncc(C2Nc3ccccc3C3=NCCCN32)cn1 (configuration not stated) | -23.2%
104 | O=S(=O)(c1ccccc1)N1C[C@@H]2COC[C@]2(CN2CCOCC2)C1 | 2.32%
105 | O=C(Cc1cccc(F)c1)N1C[C@H]2CN(Cc3ccccn3)C[C@H]2C1 | -2.25%
106 | CN(C)C(=O)c1cnc2n1CCN(Cc1ccccc1)C2 | 7.05%
107 | c1cc(CN2C[C@H](OCC3CCOCC3)[C@H]3COC[C@H]32)cs1 | 9.86%
108 | CCCN1CCCn2c(nc(CNC(=O)c3cnoc3C)cc2=O)C1 | 2.32%
109 | CSc1ncc(CN2C[C@@H]3CC[C@H]2CN(C2CCOCC2)C3)cn1 | -0.943%
110 | CNC(=O)[C@H]1C[C@H]2CN(Cc3ccc(C)cc3)C[C@@H]1O2 | 1.82%
111 | COc1ccc(OC)c(C(=O)N2C[C@@H]3CC[C@H]2CN(C)C3)c1 | 4.61%
112 | O=C(CSc1ccncc1)N1C[C@@H]2CC[C@H]1CN(Cc1cccnc1)C2 | 4.66%
